Measurements published in ChEMBL document CHEMBL3046806, “Synthesis and herbicidal activity of novel 3-aminocarbonyl-2-oxazolidinethione derivatives containing a substituted pyridine ring” (2006).
Activity calls are given as the source filed them. No cut-off for these calls is given here.

Columns and labels:
Echinochloa crus-galli [1] = test: Herbicidal activity against Echinochloa crus-galli (barnyard grass) assessed as induction weed albinism 7 days post compound treatment; format: functional, organism-based
[2] = system: Brassica rapa subsp. oleifera; test: Herbicidal activity against Brassica rapa subsp. oleifera assessed as growth inhibition rate at 100 mg/L 7 days post compound treatment; format: functional; conditions: 168 h, read-out: GI
Method in brief: (§1)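 Compound dissolved in DMF and diluted to the test concentration with water containing emulsifier 0201 (anionic/nonionic surfactant, 0.1 g L-1). Seeds were sown once the agar cooled and kept at 24 ± 1 °C under 3000 lx light for 7 days. Read-out was root growth inhibition (%) versus control, in three replicates of 150 seeds per species per concentration.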

Echinochloa crus-galli [3] = test: Herbicidal activity against Echinochloa crus-galli (barnyard grass) assessed as induction of yellow symptoms of leaves 7 days post compound treatment; format: functional, organism-based
Echinochloa crus-galli [4] = test: Herbicidal activity against Echinochloa crus-galli (barnyard grass) assessed as growth inhibition rate at 100 mg/L 7 days post compound treatment; format: functional; conditions: 168 h, read-out: GI; method in brief: as §1
Digitaria sanguinalis = test: Herbicidal activity against Digitaria sanguinalis (hairy crabgrass) assessed as growth inhibition rate at 100 mg/L 7 days post compound treatment; format: functional; conditions: 168 h, read-out: GI; method in brief: as §1
Cucumis sativus = test: Herbicidal activity against Cucumis sativus (cucumber) assessed as growth inhibition rate at 100 mg/L 7 days post compound treatment; format: functional; conditions: 168 h, read-out: GI; method in brief: as §1
Eclipta prostrata = test: Herbicidal activity against Eclipta prostrata assessed as growth inhibition rate at 100 mg/L 7 days post compound treatment; format: functional; conditions: 168 h, read-out: GI; method in brief: as §1
Sorghum bicolor = test: Herbicidal activity against Sorghum bicolor assessed as growth inhibition rate at 100 mg/L 7 days post compound treatment; format: functional; conditions: 168 h, read-out: GI; method in brief: as §1

SMILES | Activity (Echinochloa crus-galli [1]) | inhibition of growth at 100 µg/mL [2] [%] | Activity (Echinochloa crus-galli [3]) | inhibition of growth at 100 µg/mL (Echinochloa crus-galli [4]) [%] | inhibition of growth at 100 µg/mL (Digitaria sanguinalis) [%] | inhibition of growth at 100 µg/mL (Cucumis sativus) [%] | inhibition of growth at 100 µg/mL (Eclipta prostrata) [%] | inhibition of growth at 100 µg/mL (Sorghum bicolor) [%]
C[C@@H]1[C@H](c2ccc(OCC(F)(F)F)nc2)OC(=S)N1C(=O)NC1CCCCC1 (relative stereo) | Active | 40 | Active | 80 | 70 | 40 | 80 | 60
C[C@@H]1[C@H](c2ccncc2)OC(=S)N1C(=O)Nc1ccccc1[N+](=O)[O-] (relative stereo) | Active | 50 | Active | 60 | 70 | 20 | 80 | 70
C[C@@H]1[C@H](c2ccncc2)OC(=S)N1C(=O)NC1CCCCC1 (relative stereo) | Active | 80 | Active | 90 | 80 | 20 | 85 | 30
CCOc1ccc([C@@H]2OC(=S)N(C(=O)Nc3ccccc3OCC)[C@@H]2C)cn1 (relative stereo) | Active | 0 | Active | 50 | 80 | 0 | 20 | 0
CCOc1ccccc1NC(=O)N1C(=S)O[C@@H](c2ccc(Cl)nc2)[C@H]1C (relative stereo) | Active | 90 | Active | 90 | 80 | 90 | 90 | 70
C[C@@H]1[C@H](c2ccccn2)OC(=S)N1C(=O)NC1CCCCC1 (relative stereo) | Active | 0 | Active | 70 | 70 | 0 | 80 | 0
